pIC50: −log10 of the molar value. The source made the active and inactive calls. The rule behind the calls is not given here.
What was measured:
[1] = biological target: T1, Polyunsaturated fatty acid 5-lipoxygenase (Homo sapiens) (UniProt P09917); assay: Inhibition of calcium ionophore (A23187)-stimulated human 5-LO assessed as reduction of LTB4 production by measuring remaining activity at 100 uM preincubated for 15 mins followed by calcium ionophore (A23187) addition measured after 15 mins by LC-MS/MS analysis
T1 sequence (whole entry): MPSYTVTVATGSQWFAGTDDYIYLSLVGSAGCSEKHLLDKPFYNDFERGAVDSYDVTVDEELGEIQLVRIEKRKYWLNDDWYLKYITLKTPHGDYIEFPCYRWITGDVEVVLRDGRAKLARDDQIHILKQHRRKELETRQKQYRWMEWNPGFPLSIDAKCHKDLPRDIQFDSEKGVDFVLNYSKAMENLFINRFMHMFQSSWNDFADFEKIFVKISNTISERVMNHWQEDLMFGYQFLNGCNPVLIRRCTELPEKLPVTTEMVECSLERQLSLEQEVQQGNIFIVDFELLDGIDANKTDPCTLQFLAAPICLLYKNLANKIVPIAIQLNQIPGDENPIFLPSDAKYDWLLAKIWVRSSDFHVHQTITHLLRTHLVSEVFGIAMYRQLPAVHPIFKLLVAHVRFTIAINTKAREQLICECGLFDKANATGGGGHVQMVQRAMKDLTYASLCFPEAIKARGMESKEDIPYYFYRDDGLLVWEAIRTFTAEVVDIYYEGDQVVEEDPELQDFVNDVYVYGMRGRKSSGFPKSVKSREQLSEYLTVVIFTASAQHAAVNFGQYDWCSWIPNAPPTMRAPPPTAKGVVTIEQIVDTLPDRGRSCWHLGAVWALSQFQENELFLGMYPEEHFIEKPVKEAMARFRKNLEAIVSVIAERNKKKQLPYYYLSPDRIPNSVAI
Procedure, shortened: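 Heparinized human whole blood (500 µL) preincubated with compound 15 min at 37 °C, then stimulated with 20 µM calcium ionophore A23187 in autologous plasma for 15 min at 37 °C. Plasma spiked with deuterated LTB₄ and HETE internal standards, extracted into ethyl acetate, analysed by LC–MS/MS. Inhibition scored when a level fell by 33% or more versus control.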

[2] = biological target: T2, Prostaglandin E synthase (Homo sapiens) (UniProt O14684); assay: Inhibition of mPGES-1 in human HeLa cells using PGH2 as substrate assessed as inhibition of IL-1beta/TNFalpha-stimulated PGE2 production at 5 uM preincubated for 30 mins followed by substrate addition measured after 1 min by LC-MS/MS analysis; type: cell-based
T2 sequence (whole entry): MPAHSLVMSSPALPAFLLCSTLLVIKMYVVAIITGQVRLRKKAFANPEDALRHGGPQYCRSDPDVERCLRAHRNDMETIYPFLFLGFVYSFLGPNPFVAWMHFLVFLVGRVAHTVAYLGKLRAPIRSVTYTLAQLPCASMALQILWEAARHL
Procedure, shortened: (§1)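 Microsomal fraction from HeLa, NIH-3T3 or RAW 264.7 cells, obtained by sonication and ultracentrifugation, resuspended in 0.1 M KPi pH 7.4 with 2.5 mM reduced GSH. Protein at 0.15 mg/mL (HeLa, NIH) or 0.3 mg/mL (RAW) incubated with compound 30 min on ice. Reaction started with 20 µM PGH₂, stopped after 1 min with FeCl₂/citric acid. PGE₂ quantified by SPE and LC–MS/MS. IC50 from four-parameter logistic fit of increasing concentrations.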

[3] = biological target: Prostaglandin G/H synthase 1 (Homo sapiens) (UniProt P23219); assay: Inhibition of COX1 in human whole blood assessed as reduction in TXB2 production by measuring remaining activity at 100 uM after 1 hr by LC-MS/MS analysis
Prostaglandin G/H synthase 1 (Homo sapiens), sequence (P23219 whole entry): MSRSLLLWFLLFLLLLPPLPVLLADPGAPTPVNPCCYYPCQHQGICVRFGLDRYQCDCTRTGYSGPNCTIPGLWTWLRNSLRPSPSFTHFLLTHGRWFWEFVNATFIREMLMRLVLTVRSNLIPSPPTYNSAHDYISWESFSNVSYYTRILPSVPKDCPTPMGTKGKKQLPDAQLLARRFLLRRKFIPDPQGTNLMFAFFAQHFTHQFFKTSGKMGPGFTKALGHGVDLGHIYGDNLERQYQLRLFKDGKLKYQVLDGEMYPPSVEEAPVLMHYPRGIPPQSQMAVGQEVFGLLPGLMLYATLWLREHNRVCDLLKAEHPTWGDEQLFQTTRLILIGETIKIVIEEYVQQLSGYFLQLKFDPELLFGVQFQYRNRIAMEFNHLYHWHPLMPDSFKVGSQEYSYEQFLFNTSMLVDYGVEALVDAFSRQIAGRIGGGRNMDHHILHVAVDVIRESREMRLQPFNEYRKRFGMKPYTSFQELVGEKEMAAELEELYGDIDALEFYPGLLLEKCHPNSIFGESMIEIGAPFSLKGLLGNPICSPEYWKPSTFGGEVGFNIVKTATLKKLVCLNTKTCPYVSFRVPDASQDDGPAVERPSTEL

[4] = biological target: T2, Prostaglandin E synthase (Homo sapiens); assay: Inhibition of mPGES-1 in human HeLa cells using PGH2 as substrate assessed as inhibition of IL-1beta/TNFalpha-stimulated PGE2 production at 10 uM after 24 hrs by LC-MS/MS analysis; type: cell-based
Procedure, shortened: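 HeLa cells (2 × 10⁴ per well) grown 24 h at 37 °C, then given fresh medium with 1 ng/mL IL-1b + 5 ng/mL TNFa (or PBS for unstimulated control) plus compound (1, 10 or 100 µM) or DMSO for 24 h at 37 °C. Supernatant mixed with H₃PO₄, EDTA and deuterated internal standards; PGE₂ measured by SPE and LC–MS/MS.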

Prostaglandin E synthase = biological target: T3, Prostaglandin E synthase (Homo sapiens, UniProt O14684); assay: Inhibition of mPGES-1 in human HeLa cells using PGH2 as substrate assessed as inhibition of IL-1beta/TNFalpha-stimulated PGE2 production preincubated for 30 mins followed by substrate addition measured after 1 min by LC-MS/MS analysis; type: cell-based; procedure, shortened: as §1
T3 sequence (O14684 whole entry): T2 sequence (whole entry)

[5] = biological target: T4, Prostaglandin G/H synthase 2 (Homo sapiens) (UniProt P35354); assay: Inhibition of recombinant human COX2 using […] at 10 uM by LC-MS/MS analysis
T4 sequence (whole entry): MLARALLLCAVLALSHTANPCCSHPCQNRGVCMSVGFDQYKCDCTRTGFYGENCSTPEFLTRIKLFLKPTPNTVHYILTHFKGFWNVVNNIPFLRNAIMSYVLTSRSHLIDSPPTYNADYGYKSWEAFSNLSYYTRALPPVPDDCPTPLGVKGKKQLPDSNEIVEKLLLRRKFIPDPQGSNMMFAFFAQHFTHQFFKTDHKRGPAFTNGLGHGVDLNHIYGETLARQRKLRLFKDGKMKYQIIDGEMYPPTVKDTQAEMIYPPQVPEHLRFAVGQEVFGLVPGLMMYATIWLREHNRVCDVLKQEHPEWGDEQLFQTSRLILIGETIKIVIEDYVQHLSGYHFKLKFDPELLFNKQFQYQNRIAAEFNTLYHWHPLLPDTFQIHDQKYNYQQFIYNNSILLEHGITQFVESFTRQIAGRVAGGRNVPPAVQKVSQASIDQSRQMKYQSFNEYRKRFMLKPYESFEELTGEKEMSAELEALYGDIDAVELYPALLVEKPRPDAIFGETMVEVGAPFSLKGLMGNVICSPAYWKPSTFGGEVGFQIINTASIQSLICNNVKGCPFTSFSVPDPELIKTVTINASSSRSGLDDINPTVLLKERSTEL
Procedure, shortened: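 Ovine COX-1 and recombinant human COX-2 tested directly with a commercial COX inhibitor screening kit, following the manufacturer's protocol. COX-derived PGH₂ reduced with SnCl₂; the resulting PGE₂, PGD₂ and PGF₂a diluted in MeOH, spiked with deuterated internal standards and quantified by SPE and LC–MS/MS.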

[6] = Cytotoxicity against IL-1beta/TNFalpha-stimulated human HeLa cells assessed as cell viability at 100 uM after 24 hrs by WST-1 assay; type: cell-based; details: IL-1beta/TNFalpha-stimulated HeLa cells, read-out: Activity
Procedure, shortened: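 HeLa cells seeded at 3 × 10³ per well in medium with 10% FCS, grown 24 h at 37 °C, then stimulated with IL-1b (1 ng/mL) + TNFa (5 ng/mL) and treated at the same time with compound (1, 10, 100 µM) or DMSO for 24 h. WST-1 reagent then added for 90–150 min; absorbance read at 450 nm against 620 nm reference.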

SMILES | Activity [1] | inhibition [2] | Activity [3] | inhibition [4] | pIC50 (Prostaglandin E synthase) | inhibition [5] | viability at 24 h, 100 µM [6]
O=C(O)c1ccc(S(=O)(=O)N(Cc2ccccc2)c2ccc(Oc3ccccc3)cc2)cc1 | 140% | 79.8% | 85.2% | Active | 5.77 | < 0% | 50%
O=C(O)c1ccc(S(=O)(=O)N(Cc2ccccc2)Cc2ccc(Nc3ccccc3)cc2)cc1 | 47% | 78.5% | 110% | Active | 5.14 | 12.9% | 50%
COc1ccc(CN(CC2CCCCC2)S(=O)(=O)c2ccc(C(=O)O)cc2)cc1 | 60.4% | 67.9% | 83.6% | Active | 4.99 | 18.5% | 50%

Further lines, with some results ahead:

Activity [1] | inhibition [2] | Activity [3] | inhibition [4] | pIC50 (Prostaglandin E synthase) | inhibition [5] | SMILES | viability at 24 h, 100 µM [6]
90.8% | 90% | 92.4% | Active | 6.00 | 3.1% | O=C(O)c1ccc(S(=O)(=O)N(Cc2ccccc2)Cc2ccc(Oc3ccccc3)cc2)cc1 | 50%
110% | 39.9% | 90% | inactive | 4.86 | < 0% | COc1ccc(CN(Cc2ccccc2)S(=O)(=O)c2ccc(C(=O)O)cc2)cc1 | 50%

— ChEMBL document CHEMBL3091291, “Synthesis and pharmacological characterization of benzenesulfonamides as dual species inhibitors of human and murine mPGES-1” (Bioorg Med Chem, 2013)
